# Tests used:
# [1] = system: Meyerozyma guilliermondii; assay: Antimicrobial activity against Candida guilliermondii after 48 hrs by NCCLS microdilution method; format: functional
# [2] = system: Meyerozyma guilliermondii; assay: Antimicrobial activity against Candida guilliermondii after 48 hrs by Etest; format: functional
# Candida albicans [3] = assay: Antimicrobial activity against Candida albicans isolate C after 48 hrs by Etest; format: functional
# Procedure, shortened: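 Etest on RPMI 1640 agar with 2% glucose, run per the manufacturer's instructions. Index and control clinical blood isolates were tested in parallel.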
# Candida albicans [4] = assay: Antimicrobial activity against Candida albicans isolate R at 25 ug/ml grown on RPMI 1640 medium after 24 hrs by disk diffusion method; format: functional
# Procedure, shortened: (§1)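 Disk diffusion on 90-mm RPMI 1640 with 2% glucose agar or on Mueller-Hinton agar. Plates were swabbed in three directions with a yeast suspension of 1–5 × 10^6 cells/ml. Paper disks (6 mm) held 1, 5 or 25 µg drug. Zone diameters were read at 24 and 48 h; values are means of two experiments.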
# Candida albicans [5] = assay: Antimicrobial activity against Candida albicans isolate S at 1 ug/ml grown on RPMI 1640 medium after 24 hrs by disk diffusion method; format: functional; procedure, shortened: as §1
# Candida albicans [6] = assay: Antimicrobial activity against Candida albicans isolate S at 5 ug/ml grown on Muller-Hinton agar medium after 24 hrs by disk diffusion method; format: functional; procedure, shortened: as §1
# Candida albicans [7] = assay: Antimicrobial activity against Candida albicans isolate S at 25 ug/ml grown on Muller-Hinton agar medium after 24 hrs by disk diffusion method; format: functional; procedure, shortened: as §1
# Candida parapsilosis = assay: Antimicrobial activity against Candida parapsilosis after 48 hrs by 80% endpoint M27-A method; conditions: Lodderomyces parapsilosis
# [8] = system: Meyerozyma guilliermondii; assay: Antimicrobial activity against Candida guilliermondii after 48 hrs by 80% endpoint M27-A method
structure (smiles),measurement,setting,value
CC[C@H](C)C[C@H](C)CCCCCCCCC(=O)N[C@H]1C[C@@H](O)[C@@H](NCCN)NC(=O)[C@@H]2[C@@H](O)CCN2C(=O)[C@H]([C@H](O)CCN)NC(=O)[C@H]([C@H](O)[C@@H](O)c2ccc(O)cc2)NC(=O)[C@@H]2C[C@@H](O)CN2C(=O)[C@H]([C@@H](C)O)NC1=O [CASPOFUNGIN],MIC90,[1],> 16 µg/mL
same,MIC90,[2],> 8 µg/mL
same,MIC,Candida albicans [3],0.06 µg/mL
same,inhibition zone (IZ),Candida albicans [4],12.4 mm
same,inhibition zone (IZ),Candida albicans [5],10.7 mm
same,inhibition zone (IZ),Candida albicans [6],19.2 mm
same,inhibition zone (IZ),Candida albicans [7],23.3 mm
same,MIC90,Candida parapsilosis,2 µg/mL
same,MIC90,[8],1 µg/mL

# — ChEMBL document CHEMBL1629654, “Breakthrough Aspergillus fumigatus and Candida albicans double infection during caspofungin treatment: laboratory characteristics and implication for susceptibility testing” (2009)
